Measured values of several laboratories.
Protocols differ between the studies behind these lines.
Organism: Staphylococcus aureus

CNC(=O)c1ccc(C)c(-n2c(C)cc(OCc3ccc(F)cc3F)c(Br)c2=O)c1 — MIC (microbial growth; NCTC8325): > 30 µM
COc1ccc2nc(-n3nc(CC(C)C)c4c3-c3ccccc3C4=O)sc2c1 — inhibition zone (microbial growth; well diffusion; NCIM5021; 125 µg/mL): 12 mm
O=C(O)CN1C(=O)/C(=C/c2ccc(-c3ccc(N(c4ccccc4)c4ccccc4)cc3)c3ccccc23)NC1=S — MBC (microbial killing; broth dilution; ATCC6538): > 1000 µg/mL
COc1ccc2nc(-n3nc(C)c4c3-c3ccccc3C4=O)sc2c1 — inhibition zone (microbial growth; well diffusion; NCIM5021; 1000 µg/mL): 13 mm
CC(=O)c1c(C)c2cnc(Nc3ccc(N4CCNCC4)cn3)nc2n(C2CCCC2)c1=O — MIC (microbial growth; NCTC8325): > 30 µM
[H]/N=C(/N)N[C@H]1[C@H](O)[C@@H](O)[C@H](O[C@@H]2O[C@@H](C)[C@](O)(C=O)[C@H]2O[C@@H]2O[C@@H](CO)[C@H](O)[C@@H](O)[C@@H]2NC)[C@@H](N/C(N)=N\[H])[C@@H]1O — inhibition zone (microbial growth; well diffusion; NCIM5021; 500 µg/mL): 22 mm
O=C1NC(=S)S/C1=C\c1c2ccccc2c(-c2ccc(N(c3ccccc3)c3ccccc3)cc2)c2ccccc12 — MBC (microbial killing; broth dilution; ATCC25923): > 1000 µg/mL
CN[C@H](CC(C)C)C(=O)N[C@H]1C(=O)N[C@@H](CC(N)=O)C(=O)N[C@H]2C(=O)N[C@H]3C(=O)N[C@H](C(=O)N[C@H](C(=O)O)c4cc(O)cc(O)c4-c4cc3ccc4O)[C@H](O)c3ccc(c(Cl)c3)Oc3cc2cc(c3O[C@@H]2O[C@H](CO)[C@@H](O)[C@H](O)[C@H]2O[C@H]2C[C@](C)(N)[C@H](O)[C@H](C)O2)Oc2ccc(cc2Cl)[C@H]1O — inhibition zone (microbial growth; disc diffusion; ATCC29213; 250 µg/disc; 24 h): 21 mm
CCc1cccc(CC)c1NC(=O)N1Cc2[nH]nc(NC(=O)c3ccc(N4CCN(C)CC4)cc3)c2C1 — MIC (microbial growth; NCTC8325): > 30 µM
O=C1NC(=S)N/C1=C\c1ccc(-c2ccc(N(c3ccccc3)c3ccccc3)cc2)c2ccccc12 — MBC (microbial killing; broth dilution; ATCC43300): > 1000 µg/mL
